ChEMBL document CHEMBL4811308, “Design, synthesis and broad spectrum antibreast cancer activity of diarylindoles via induction of apoptosis in aggressive breast cancer cells” (Bioorg Med Chem, 2021)

What was measured:
Assay type in all cases: organism-based
[1] = Acute toxicity in Swiss albino mouse assessed as body weight at 5 mg/kg, po administered once and observed for 7 days (reference value: 22.75 +/- 0.93 gm); conditions: in vivo, 168 h, time 7 day
[2] = Acute toxicity in Swiss albino mouse assessed as hemoglobin level at 5 mg/kg, po administered once and observed for 7 days (reference value: 17.35 +/- 0.3 gm/dl); conditions: in vivo, 168 h, time 7 day
[3] = Acute toxicity in Swiss albino mouse assessed as RBC level at 5 mg/kg, po administered once and observed for 7 days (reference value: 9.21 +/- 0.32 /mm3); conditions: in vivo, 168 h, time 7 day
[4] = Acute toxicity in Swiss albino mouse assessed as WBC level at 5 mg/kg, po administered once and observed for 7 days (reference value: 8.55 +/- 2.71 /mm3); conditions: in vivo, 168 h, time 7 day
[5] = Acute toxicity in Swiss albino mouse assessed as SGOT level at 5 mg/kg, po administered once and observed for 7 days (reference value: 22.94 +/- 4.04 U/L); conditions: in vivo, 168 h, time 7 day
[6] = Acute toxicity in Swiss albino mouse assessed as triglyceride level at 5 mg/kg, po administered once and observed for 7 days (reference value: 81.12 +/- 7.75 mg/dl); conditions: in vivo, 168 h, time 7 day
[7] = Acute toxicity in Swiss albino mouse assessed as bilirubin level at 5 mg/kg, po administered once and observed for 7 days (reference value: 0.44 +/- 0.06 mg/dl); conditions: in vivo, 168 h, time 7 day
[8] = Acute toxicity in Swiss albino mouse assessed as albumin at 5 mg/kg, po administered once and observed for 7 days (reference value: 1.62 +/- 0.09 g/dl); conditions: in vivo, 168 h, time 7 day
[9] = Acute toxicity in Swiss albino mouse assessed as body weight at 50 mg/kg, po administered once and observed for 7 days (reference value: 22.75 +/- 0.93 gm); conditions: in vivo, 168 h, time 7 day
[10] = Acute toxicity in Swiss albino mouse assessed as RBC level at 50 mg/kg, po administered once and observed for 7 days (reference value: 9.21 +/- 0.32 /mm3); conditions: in vivo, 168 h, time 7 day
[11] = Acute toxicity in Swiss albino mouse assessed as ALP level at 50 mg/kg, po administered once and observed for 7 days (reference value: 123.22 +/- 16.04 U/L); conditions: in vivo, 168 h, time 7 day
[12] = Acute toxicity in Swiss albino mouse assessed as SGOT level at 50 mg/kg, po administered once and observed for 7 days (reference value: 22.94 +/- 4.04 U/L); conditions: in vivo, 168 h, time 7 day
[13] = Acute toxicity in Swiss albino mouse assessed as creatinine level at 50 mg/kg, po administered once and observed for 7 days (reference value: 0.11 +/- 0.03 mg/dL); conditions: in vivo, 168 h, time 7 day
[14] = Acute toxicity in Swiss albino mouse assessed as bilirubin level at 50 mg/kg, po administered once and observed for 7 days (reference value: 0.44 +/- 0.06 mg/dl); conditions: in vivo, 168 h, time 7 day
[15] = Acute toxicity in Swiss albino mouse assessed as cholesterol level at 50 mg/kg, po administered once and observed for 7 days (reference value: 122.05 +/- 8.12 mg/dl); conditions: in vivo, 168 h, time 7 day
[16] = Acute toxicity in Swiss albino mouse assessed as albumin at 50 mg/kg, po administered once and observed for 7 days (reference value: 1.62 +/- 0.09 g/dl); conditions: in vivo, 168 h, time 7 day
[17] = Acute toxicity in Swiss albino mouse assessed as protein level at 50 mg/kg, po administered once and observed for 7 days (reference value: 2.01 +/- 0.11 mg/ml); conditions: in vivo, 168 h, time 7 day
[18] = Acute toxicity in Swiss albino mouse assessed as RBC level at 300 mg/kg, po administered once and observed for 7 days (reference value: 9.21 +/- 0.32 /mm3); conditions: in vivo, 168 h, time 7 day
[19] = Acute toxicity in Swiss albino mouse assessed as ALP level at 300 mg/kg, po administered once and observed for 7 days (reference value: 123.22 +/- 16.04 U/L); conditions: in vivo, 168 h, time 7 day
[20] = Acute toxicity in Swiss albino mouse assessed as SGOT level at 300 mg/kg, po administered once and observed for 7 days (reference value: 22.94 +/- 4.04 U/L); conditions: in vivo, 168 h, time 7 day
[21] = Acute toxicity in Swiss albino mouse assessed as creatinine level at 300 mg/kg, po administered once and observed for 7 days (reference value: 0.11 +/- 0.03 mg/dL); conditions: in vivo, 168 h, time 7 day
[22] = Acute toxicity in Swiss albino mouse assessed as triglyceride level at 300 mg/kg, po administered once and observed for 7 days (reference value: 81.12 +/- 7.75 mg/dl); conditions: in vivo, 168 h, time 7 day
[23] = Acute toxicity in Swiss albino mouse assessed as bilirubin level at 300 mg/kg, po administered once and observed for 7 days (reference value: 0.44 +/- 0.06 mg/dl); conditions: in vivo, 168 h, time 7 day
[24] = Acute toxicity in Swiss albino mouse assessed as cholesterol level at 300 mg/kg, po administered once and observed for 7 days (reference value: 122.05 +/- 8.12 mg/dl); conditions: in vivo, 168 h, time 7 day
[25] = Acute toxicity in Swiss albino mouse assessed as protein level at 300 mg/kg, po administered once and observed for 7 days (reference value: 2.01 +/- 0.11 mg/ml); conditions: in vivo, 168 h, time 7 day
[26] = Acute toxicity in Swiss albino mouse assessed as effect on gait at 5 to 300 mg/kg, po administered once and observed for 7 days; conditions: in vivo, 168 h, dose 5-300 mg/kg, time 7 day
Outline: (§1)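 Acute oral toxicity per OECD guideline 423; mice 20–25 g, 3 male + 3 female per group, acclimatized 7 days at 22 ± 5 °C, 12 h light/dark. Compound dissolved in minimal DMSO, diluted in 0.7% CMC, single oral dose of 5, 50 or 300 mg/kg; controls given vehicle only. Clinical signs checked hourly on dosing day, then daily. Samples and body weights taken on day 7.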

[27] = Acute toxicity in Swiss albino mouse assessed as absolute liver weight at 5 to 300 mg/kg, po administered once and observed for 7 days; conditions: in vivo, 168 h, dose 5-300 mg/kg, time 7 day; outline: as §1
[28] = Acute toxicity in Swiss albino mouse assessed as absolute lungs weight at 5 to 300 mg/kg, po administered once and observed for 7 days; conditions: in vivo, 168 h, dose 5-300 mg/kg, time 7 day; outline: as §1
[29] = Acute toxicity in Swiss albino mouse assessed as absolute brain weight at 5 to 300 mg/kg, po administered once and observed for 7 days; conditions: in vivo, 168 h, dose 5-300 mg/kg, time 7 day; outline: as §1
[30] = Acute toxicity in Swiss albino mouse assessed as absolute kidney weight at 5 to 300 mg/kg, po administered once and observed for 7 days; conditions: in vivo, 168 h, dose 5-300 mg/kg, time 7 day; outline: as §1
[31] = Acute toxicity in Swiss albino mouse assessed as absolute spleen weight at 5 to 300 mg/kg, po administered once and observed for 7 days; conditions: in vivo, 168 h, dose 5-300 mg/kg, time 7 day; outline: as §1
[32] = Acute toxicity in Swiss albino mouse assessed as absolute heart weight at 5 to 300 mg/kg, po administered once and observed for 7 days; conditions: in vivo, 168 h, dose 5-300 mg/kg, time 7 day; outline: as §1
[33] = Acute toxicity in Swiss albino mouse assessed as relative liver weight at 5 to 300 mg/kg, po administered once and observed for 7 days; conditions: in vivo, 168 h, dose 5-300 mg/kg, time 7 day; outline: as §1
[34] = Acute toxicity in Swiss albino mouse assessed as relative lungs weight at 5 to 300 mg/kg, po administered once and observed for 7 days; conditions: in vivo, 168 h, dose 5-300 mg/kg, time 7 day; outline: as §1
[35] = Acute toxicity in Swiss albino mouse assessed as relative brain weight at 5 to 300 mg/kg, po administered once and observed for 7 days; conditions: in vivo, 168 h, dose 5-300 mg/kg, time 7 day; outline: as §1
[36] = Acute toxicity in Swiss albino mouse assessed as relative kidney weight at 5 to 300 mg/kg, po administered once and observed for 7 days; conditions: in vivo, 168 h, dose 5-300 mg/kg, time 7 day; outline: as §1

Compound	Activity [1]	Activity [2]	Activity [3]	Activity [4]	Activity [5]	Activity [6]	Activity [7]	Activity [8]	Activity [9]	Activity [10]	Activity [11]	Activity [12]	Activity [13]	Activity [14]	Activity [15]	Activity [16]	Activity [17]	Activity [18]	Activity [19]	Activity [20]	other results
COc1ccc2c(c1)c(Cc1ccc(OC(C)CN(C)C)cc1)c(-c1cc(OC)c(OC)c(OC)c1)n2Cc1ccc(OC(C)CN(C)C)cc1 (configuration not stated)	21.6 g	15.83 g/dL	9.12 million/mm3	6.23 thousands/mm3	28.86 U/L	105.82 mg/dL	0.34 mg/dL	1.48 g/dL	23.48 g	8.67 million/mm3	84.85 U/L	33.28 U/L	0.12 mg/dL	0.39 mg/dL	108.65 mg/dL	1.29 g/dL	1.28 mg/mL	7.96 million/mm3	74.12 U/L	33.25 U/L	Activity [21]: 0.14 mg/dL; Activity [22]: 86.58 mg/dL; Activity [23]: 0.36 mg/dL; Activity [24]: 108.72 mg/dL; Activity [25]: 1.66 mg/mL; Activity [26]: Non-Toxic; Activity [27]: Non-Toxic; Activity [28]: Non-Toxic; Activity [29]: Non-Toxic; Activity [30]: Non-Toxic; Activity [31]: Non-Toxic; Activity [32]: Non-Toxic; Activity [33]: Non-Toxic; Activity [34]: Non-Toxic; Activity [35]: Non-Toxic; Activity [36]: Non-Toxic
COc1ccc2c(c1)c(Cc1ccc(OCCN(C)C)cc1)c(-c1cc(OC)c(OC)c(OC)c1)n2Cc1ccc(OCCN(C)C)cc1	21.71 g	16.59 g/dL	9.67 million/mm3	6.73 thousands/mm3	22.11 U/L	63.83 mg/dL	0.3 mg/dL	1.52 g/dL	21.31 g	8.72 million/mm3	106.88 U/L	21.92 U/L	0.14 mg/dL	0.35 mg/dL	121.96 mg/dL	1.43 g/dL	1.48 mg/mL	9.45 million/mm3	98.7 U/L	27.73 U/L	Activity [21]: 0.15 mg/dL; Activity [22]: 91.2 mg/dL; Activity [23]: 0.36 mg/dL; Activity [24]: 132.33 mg/dL; Activity [25]: 1.93 mg/mL; Activity [26]: Non-Toxic; Activity [27]: Non-Toxic; Activity [28]: Non-Toxic; Activity [29]: Non-Toxic; Activity [30]: Non-Toxic; Activity [31]: Non-Toxic; Activity [32]: Non-Toxic; Activity [33]: Non-Toxic; Activity [34]: Non-Toxic; Activity [35]: Non-Toxic; Activity [36]: Non-Toxic
